Drawing on ChEMBL document CHEMBL1133723, “Developing a dynamic pharmacophore model for HIV-1 integrase” (J Med Chem, 2000), this text covers inhibition for seven compounds.

Where a SMILES comes first, the peptide text is derived from it. The star is where a group is joined. pNA = O=[N+]([O-])c1ccc(N*)cc1; Boc = CC(C)(C)OC(=O)*; Bn = c1ccc(C*)cc1

Assay [1] addresses Human immunodeficiency virus type 1 integrase (Human immunodeficiency virus 1) (UniProt Q7ZJM1). Description: Inhibitory activity against HIV-1 integrase at 1 mM. The method in brief: (§1)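 Integration reaction with HIV-1 integrase, run as in an earlier published method except for the detection step. The integration product was detected with digoxygenin-labelled oligonucleotides and an anti-digoxygenin antibody conjugated to horseradish peroxidase. Compounds were tested at 1 mM, 200 µM and 25 µM.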

Assay [2] has the same target. Nature of the assay: Inhibitory activity against HIV-1 integrase at 200 uM. In a few lines:
as §1

Assay [3] has the same target. Description: Inhibitory activity against HIV-1 integrase at 25 uM. The method in brief:
as §1

The target is the same in assay [4]. Conditions: at 1 mM.
Assay [5] shares this target. Conditions: at 200 µM.
The target is the same in assay [6]. Description: Inhibition against HIV-1 integrase at 25 uM. The method in brief: as §1

Take `Nc1nc(=O)c2c([nH]1)NCC(CNc1ccc(C(=O)N[C@@H](CCC(=O)O)C(=O)O)cc1)=N2`: the inhibition – broadly, the percentage by which the read-out fell short of the control – in assay [1] is more than 50%; in assay [2], more than 50%; in assay [3] it was less than 50%.

With `N=C(NCCCCCCNC(=N)NC(=N)Nc1ccc(Cl)cc1)NC(=N)Nc1ccc(Cl)cc1`, the results for the inhibition in assay [1], in assay [2] and in assay [3] were more than 50%, less than 50% and less than 50%, respectively.

For the compound `Cc1[nH]n(-c2cccc(NC(=O)Nc3cccc(-n4[nH]c(C)c(/N=N/c5c(O)cc(S(=O)(=O)O)c6cc([N+](=O)[O-])ccc56)c4=O)c3)c2)c(=O)c1/N=N/c1c(O)cc(S(=O)(=O)O)c2cc([N+](=O)[O-])ccc12`, the inhibition in assay [4], in assay [5] and in assay [6] was more than 50% in each case.

For the compound `NNC(=O)C(O)C(O)C(O)C(O)CO` (stereo unspecified), the results for the inhibition in assay [4], in assay [5] and in assay [6] were more than 50%, less than 50% and less than 50%, respectively.

Regarding `CCCCCCCCCCCCC/C=C/C(O)C(N)CO[C@@H]1O[C@H](CO)[C@H](O)[C@H](O)[C@H]1O` (stereo partly specified), the inhibition in assay [4] was more than 50%; in assay [5] it was less than 50%; in assay [6] it was less than 50%.

`CC(C)(C)OC(=O)N[C@@H](COCc1ccccc1)C(=O)NCC(=O)N[C@@H](CCCN=C(N)N)C(=O)Nc1ccc([N+](=O)[O-])cc1` (Boc-Ser(Bn)-Gly-Arg-pNA): the results for the inhibition in assay [4], in assay [5] and in assay [6] were more than 50%, less than 50% and less than 50%, respectively.

With `NC[C@@H](O)c1ccc(OC(=O)[C@H](O)[C@@H](O)C(=O)O)c(OC(=O)[C@H](O)[C@@H](O)C(=O)O)c1`, the inhibition in assay [4] is more than 50%; in assay [5] it was less than 50%; in assay [6] it was less than 50%.
